Assay results gathered from unrelated publications.
Compare with care: the assays were run in different laboratories.
Target: Serine/threonine-protein kinase/endoribonuclease IRE1 (ERN1, Homo sapiens, UniProt O75460)

SMILES | assay | test system | setting | measurement | result
O=S(=O)(NC1CCC(c2cc(F)ccc2F)(S(=O)(=O)c2ccc(Cl)cc2)CC1)C(F)(F)F (stereo not shown) | cell-free assay, competition with immobilised ligand |  | 1 µM | remaining binding | 100%
Cc1cc(NC(=O)c2cccc3cc(-c4cccc5[nH]nc(N)c45)ccc23)ccc1F | enzyme activity, inhibitor |  | 0.1 µM | activity vs control | 87%
Cc1cnc(NC2CCOCC2)nc1-n1cnc(C(=O)NC(CN)c2cc(F)cc(Cl)c2)c1 (stereo not shown) | enzyme activity, inhibitor, radiometric |  | 1 µM | remaining activity | 99%
Nc1ncnc2occ(-c3ccc(NC(=O)Nc4cc(C(F)(F)F)ccc4F)cc3)c12 | cell-free assay, inhibitor |  | 20 µM | remaining signal | 16%
CN(c1ccnc(CNc2nc(Nc3ccc4c(c3)CC(=O)N4)ncc2C(F)(F)F)n1)S(C)(=O)=O | cell-free assay, competition with immobilised ligand |  | 1 µM | remaining binding | 49%
CN1CC(Oc2cnc(C#N)cc2-c2ccn3nc(NC(=O)C4CC4)cc3c2)C1 | enzyme activity, inhibitor |  | 1 µM | inhibition | 4%
Cc1ccc(C(=O)Nc2ccc(CN3CCN(C)CC3)c(C(F)(F)F)c2)cc1C#Cc1cnc2cccnn12 | enzyme activity, inhibitor |  | 23.5 nM | remaining activity | 81%
O=C(Nc1cnn(-c2csc(C(=O)NC3COC3)c2)c1)Nc1ccccc1Cl | enzyme activity, inhibitor |  | 5 µM | remaining activity | 94.3%
Cc1ccc(C(=O)NCc2ccsc2)cc1C#Cc1cn(C(C)C)c2ncnc(N)c12 | enzyme activity, inhibitor |  | 1 µM | activity vs control | 100%
Cc1sc(C(=O)NC2COC2)cc1-n1cc(NC(=O)Nc2c(F)cccc2Cl)cn1 | enzyme activity, inhibitor |  | 10 µM | remaining activity | 94.1%
COc1cccc2c(NCc3ccccc3)nc(-n3c(N)nc4ccccc43)nc12 | target engagement in cells, inhibitor, chemoproteomics |  | 20 mM | inhibition | -6.5%
CN([C@@H]1CCc2c(CC(=O)O)c3ccccc3n2C1)S(=O)(=O)c1ccc(F)cc1 | cell-free assay, competition with immobilised ligand |  | 1 µM | remaining binding | 94%
CCN1CCN(Cc2ccc(NC(=O)c3ccc(C)c(Oc4ccnc5[nH]ccc45)c3)cc2C(F)(F)F)CC1 | target engagement in cells, inhibitor, chemoproteomics | Huh-7 | 10 µM | inhibition | -12.6%
Cc1ccc(NC(=O)c2ccc(C)c(C(F)(F)F)c2)cc1C#Cc1nn(C2CCC(O)CC2)c2ncnc(N)c12 (stereo not shown) | cell-free assay |  | 10 µM | remaining signal | 94%
CCCCNc1ncc2c(-c3ccc(F)cc3)nn(C[C@H]3CC[C@H](N)CC3)c2n1 | target engagement in cells, inhibitor, chemoproteomics |  | 20 mM | inhibition | -1.9%
COc1cc(Cl)c(C(=O)N[C@@H](CN[C@H]2CC[C@@H](N)CC2)Cc2ccc(C#N)cc2)cc1-c1ccc(CN[C@H](C)c2ccc(C)cc2)o1 | enzyme activity, inhibitor |  | 1 µM | remaining activity | 93%
